The values below come from ChEMBL document CHEMBL1142308, “Synthesis and structure-activity relationships of N-(3-phenylpropyl)-N'-benzylpiperazines: Potent ligands for sigma1 and sigma2 receptors” (Bioorg Med Chem, 2008).

The target in test [1] is T1, Sigma non-opioid intracellular receptor 1 (Cavia porcellus, UniProt Q60492). The experiment in a line: Displacement of [3H](+)-PTZ from sigma1 receptor in Hartley guinea pig brain. (In general: Loss of bound radioactivity is the signal in a displacement assay; it reports binding, not function.)
Test [2] can be described thus: Displacement of [3H]DTG from sigma2 receptor in Hartley guinea pig brain. Details: species or system Cavia porcellus.
The target in test [3] is Delta-type opioid receptor (Mus musculus) (UniProt P32300). The experiment in a line: Displacement of [3H]NTI from delta opioid receptor in mouse brain. The class given is tissue-based. Details: concentration or dose not given beside the values. The procedure, abridged: (§1)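 Brain membranes came from guinea pig for mu and kappa and from mouse for delta. Radioligands were [3H]DAMGO (mu), [3H]NTI (delta) and [3H]U69,593 (kappa). The read-out is percent displacement of radioligand binding at a single concentration of 1–2 of test compound.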

The target of test [4] is Mu-type opioid receptor (Cavia porcellus) (UniProt P97266). The experiment in a line: Displacement of [3H]DAMGO from mu opioid receptor in guinea pig brain. More on the design: concentration or dose not given beside the values. An outline of the steps:
as §1

Test [5] addresses Kappa-type opioid receptor (Cavia porcellus) (UniProt P41144). The experiment in a line: Displacement of [3H]U69593 from kappa opioid receptor in guinea pig brain. Details: concentration or dose not given beside the values. An outline of the steps:
as §1

The species entered for another test is Cavia porcellus. In words: Ratio of Ki for sigma2 receptor in Hartley guinea pig brain to Ki for sigma1 receptor in Hartley guinea pig brain. An outline of the steps: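 Selectivity is expressed as the sigma2/sigma1 Ki ratio. The sigma1 Ki comes from [3H](+)-pentazocine displacement and the sigma2 Ki from [3H]DTG displacement, both in guinea pig brain. Each Ki is from Cheng-Prusoff, using Kd 2.3 nM and 23.9 nM respectively, with duplicates repeated 3–6 times.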

In test [6] the target is T1, Sigma non-opioid intracellular receptor 1. In words: Displacement of [3H]pentazocine from sigma1 receptor in guinea pig membrane. The class given is cell membranes.
For test [7] the target is unchanged. In words: Displacement of [3H]pentazocine from sigma1 receptor in guinea pig membrane in presence of phenytoin. The class given is cell membranes. An outline of the steps: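 [3H](+)-pentazocine sigma1 binding run as the standard assay, but with phenytoin in 0.15 M NaOH vehicle added to every tube; parallel controls received NaOH only. Trials performed in duplicate, 3–5 trials; ratio of IC50 with versus without phenytoin used for agonist/antagonist profiling.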

A short description of test [8]: Binding affinity to sigma receptor.
Test [9] concerns the target T2, 5-hydroxytryptamine receptor 1A (Homo sapiens, UniProt P08908).
T2 sequence (P08908 whole entry): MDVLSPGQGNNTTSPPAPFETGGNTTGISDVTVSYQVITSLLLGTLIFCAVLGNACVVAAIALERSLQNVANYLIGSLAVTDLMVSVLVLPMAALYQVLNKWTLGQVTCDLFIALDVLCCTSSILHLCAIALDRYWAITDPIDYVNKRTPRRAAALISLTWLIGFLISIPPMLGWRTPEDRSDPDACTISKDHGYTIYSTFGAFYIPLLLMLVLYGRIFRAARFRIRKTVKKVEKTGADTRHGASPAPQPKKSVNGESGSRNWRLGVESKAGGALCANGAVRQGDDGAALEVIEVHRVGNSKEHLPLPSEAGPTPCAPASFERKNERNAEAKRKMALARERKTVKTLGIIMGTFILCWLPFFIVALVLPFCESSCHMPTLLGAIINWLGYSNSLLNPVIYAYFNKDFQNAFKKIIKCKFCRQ
The experiment in a line: Binding affinity to 5HT1A receptor.

A further test has as its target D(2) dopamine receptor (Homo sapiens, UniProt P14416). The experiment in a line: Binding affinity to dopamine D2 receptor.
Test [10] deals with Sigma non-opioid intracellular receptor 1 (Cavia porcellus) (UniProt Q60492). The experiment in a line: Ratio of IC50 for sigma1 receptor in absence of phenytoin to in presence of phenytoin in guinea pig membrane. The class given is cell membranes. An outline of the steps:
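Sigma1 competition binding against [3H](+)-pentazocine in guinea pig brain homogenates, with phenytoin in 0.15 M NaOH vehicle added to every tube, alongside controls given only 0.15 M NaOH. Incubation medium was pH 7.44 at 37 °C with the NaOH additions. Ratio is IC50 without phenytoin over IC50 with it. Run in duplicate, repeated 3–6 times.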

SMILES strings stand for the structures.

Sequence of Delta-type opioid receptor (Mus musculus) (P32300 whole entry): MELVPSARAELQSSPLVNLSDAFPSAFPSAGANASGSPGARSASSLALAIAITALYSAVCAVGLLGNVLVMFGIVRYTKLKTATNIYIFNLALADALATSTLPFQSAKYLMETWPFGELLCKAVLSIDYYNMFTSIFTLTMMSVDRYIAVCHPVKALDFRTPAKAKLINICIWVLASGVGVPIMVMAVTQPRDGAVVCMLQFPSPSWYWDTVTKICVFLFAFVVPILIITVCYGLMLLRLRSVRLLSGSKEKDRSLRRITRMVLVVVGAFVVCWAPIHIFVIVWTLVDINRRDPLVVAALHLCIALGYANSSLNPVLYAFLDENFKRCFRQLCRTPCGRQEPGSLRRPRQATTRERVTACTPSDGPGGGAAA
T1 sequence (Q60492 whole entry): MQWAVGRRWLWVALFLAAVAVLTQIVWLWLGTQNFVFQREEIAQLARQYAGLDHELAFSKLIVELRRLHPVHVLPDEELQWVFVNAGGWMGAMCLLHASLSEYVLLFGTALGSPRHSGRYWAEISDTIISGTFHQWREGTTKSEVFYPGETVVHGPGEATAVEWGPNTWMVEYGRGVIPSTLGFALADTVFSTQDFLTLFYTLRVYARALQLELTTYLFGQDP
Sequence of Mu-type opioid receptor (Cavia porcellus) (P97266 whole entry): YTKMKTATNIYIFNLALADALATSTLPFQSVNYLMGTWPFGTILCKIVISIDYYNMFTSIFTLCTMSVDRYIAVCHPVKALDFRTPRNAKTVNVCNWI
Sequence of Kappa-type opioid receptor (Cavia porcellus) (P41144 whole entry): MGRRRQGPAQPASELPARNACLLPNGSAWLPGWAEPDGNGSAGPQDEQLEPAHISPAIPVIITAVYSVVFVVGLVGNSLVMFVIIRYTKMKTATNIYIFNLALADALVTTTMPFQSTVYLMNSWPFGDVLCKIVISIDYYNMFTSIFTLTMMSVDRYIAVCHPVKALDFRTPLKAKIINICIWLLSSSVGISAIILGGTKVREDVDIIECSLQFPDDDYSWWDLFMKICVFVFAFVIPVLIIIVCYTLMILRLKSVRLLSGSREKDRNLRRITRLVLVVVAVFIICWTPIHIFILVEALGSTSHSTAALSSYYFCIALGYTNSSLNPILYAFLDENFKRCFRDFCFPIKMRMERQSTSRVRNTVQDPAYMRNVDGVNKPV
Sequence of D(2) dopamine receptor (P14416 whole entry): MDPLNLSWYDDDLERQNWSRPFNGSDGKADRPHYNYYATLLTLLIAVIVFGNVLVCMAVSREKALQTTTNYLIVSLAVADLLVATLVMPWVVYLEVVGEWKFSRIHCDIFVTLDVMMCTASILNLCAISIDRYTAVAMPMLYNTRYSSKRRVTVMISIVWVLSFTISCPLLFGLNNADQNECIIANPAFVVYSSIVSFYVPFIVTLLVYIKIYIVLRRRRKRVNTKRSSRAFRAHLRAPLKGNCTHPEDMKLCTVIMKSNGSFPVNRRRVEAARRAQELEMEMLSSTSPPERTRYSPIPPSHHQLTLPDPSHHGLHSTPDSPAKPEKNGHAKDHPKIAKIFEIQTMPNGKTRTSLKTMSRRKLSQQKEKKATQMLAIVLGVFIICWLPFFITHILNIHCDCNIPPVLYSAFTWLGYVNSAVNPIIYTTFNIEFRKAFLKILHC
Sequence of Sigma non-opioid intracellular receptor 1 (Cavia porcellus) (Q60492 whole entry): as the sequence (Q60492 whole entry) above

The Ki is the equilibrium dissociation constant of an inhibitor or competing ligand from its target. With `O=[N+]([O-])c1ccc(CN2CCN(CCCc3ccccc3)CC2)cc1`, the values for the Ki in test [1] and in test [2] were 0.37 nM and 3.29 nM, respectively. The Activity in test [3], in test [4] and in [5] was < 5% each time. The Ratio Ki in the test listed under Cavia porcellus amounted to 8.9.

As a reminder, the IC50 is the concentration that inhibits the measured activity by half. As to `COc1ccc2c(c1)[C@]13CCCC[C@@H]1[C@H](C2)N(C)CC3` [DEXTROMETHORPHAN], the IC50 in test [6] came out at 232 nM; in test [7] it was 15.2 nM.

In the case of `Brc1ccccc1CN1CCN(CCCc2ccccc2)CC1`, the Ki in test [1] was 0.6 nM; in [2], 4.12 nM. For the same compound, the Activity in test [3], in test [4] and in test [5] was < 5% in each case. The Ratio Ki in the test listed under Cavia porcellus stood at 6.9.

As to `O=[N+]([O-])c1ccccc1CN1CCN(CCCc2ccccc2)CC1`, the inhibition constant Ki in [1] stood at 2.8 nM; in [2], 3.79 nM. The Activity in [3], in test [4] and in test [5] was < 5% in each case. Moreover, the Ratio Ki in the test listed under Cavia porcellus came to 1.4.

As to `COc1ccc(CN2CCN(CCCc3ccccc3)CC2)cc1`, the Ki in [1] stood at 0.76 nM; in test [2] it was 32.8 nM. Also, the Activity in [3], in [4] and in test [5] was < 5% in each case. The Ratio Ki in the test filed under Cavia porcellus is 43.2.

With `O=[N+]([O-])c1cccc(CN2CCN(CCCc3ccccc3)CC2)c1`, the Ki in test [1] came out at 0.93 nM; in [2], 1.59 nM. For the same compound, the Activity in [3], in test [4] and in test [5] was < 5% each time. Moreover, the Ratio Ki in the test filed under Cavia porcellus was found to be 1.7.

In the case of `Cc1ccc(CN2CCN(CCCc3ccccc3)CC2)cc1`, the Ki in [1] was determined as 1.17 nM; in [2], 17.5 nM. Further, the Activity in test [3], in [4] and in [5] was < 5% in each case. Also, the Ratio Ki in the test listed under Cavia porcellus came out at 15.

With `c1ccc(CCCN2CCN(Cc3ccccc3)CC2)cc1`, the Ki in [1] worked out at 0.66 nM; in [2], 34.3 nM. Further, the Activity in test [3], in [4] and in test [5] was < 5% in each case. Also, the Ratio Ki in the test filed under Cavia porcellus was determined as 52. Further, the IC50 in test [8] was 20 nM; in [9], > 100 nM; on D(2) dopamine receptor, > 100 nM; in test [6], 1.47 nM; in test [7], 1.89 nM. For the same compound, in test [10], the Ratio IC50 stood at 0.8.

Regarding `Ic1cccc(CN2CCN(CCCc3ccccc3)CC2)c1`, the figures for the Ki in test [1] and in test [2] were 0.39 nM and 1.03 nM, respectively. Besides, the Activity in [3], in [4] and in test [5] was < 5% throughout. Moreover, the Ratio Ki in the test listed under Cavia porcellus came to 2.6.

As for `COc1ccc(CCN2CCN(CCCc3ccccc3)CC2)cc1OC` [[11C]SA4503], the Ki in test [2] was found to be 89.5 nM.

On to `COc1cccc(CN2CCN(CCCc3ccccc3)CC2)c1`, for which the inhibition constant (Ki) was 0.87 nM in test [1] and 14.2 nM in test [2]. Besides, the Activity in test [3], in [4] and in [5] was < 5% throughout. Further, the Ratio Ki in the test filed under Cavia porcellus was 16.3.

For `Fc1cccc(CN2CCN(CCCc3ccccc3)CC2)c1`, the inhibition constant (Ki) in test [1] was found to be 1.36 nM; in test [2], 13.8 nM. The Activity in [3], in test [4] and in [5] was < 5% throughout. Besides, the Ratio Ki in the test listed under Cavia porcellus was determined as 10.2.
